Laboratory results taken from ChEMBL document CHEMBL4138208, “Targeting tubulin polymerization by novel 7-aryl-pyrroloquinolinones: Synthesis, biological activity and SARs” (Eur J Med Chem, 2018).
Active and inactive are the calls of the source. No cut-off for these calls is given here.

Legend:
RS4-11 = assay: Growth inhibition of human RS4:11 cells after 72 hrs by MTT assay; type: functional; conditions: RS4-11, 72 h
Jurkat = assay: Growth inhibition of human Jurkat cells after 72 hrs by MTT assay; type: functional
A549 = assay: Growth inhibition of human A549 cells after 72 hrs by MTT assay; type: functional; conditions: A549, 72 h
Kasumi 1 = assay: Growth inhibition of human Kasumi-1 cells after 72 hrs by MTT assay; type: functional; conditions: Kasumi 1, 72 h
MDA-MB-231 = assay: Growth inhibition of human MDA-MB-231 cells after 72 hrs by MTT assay; type: functional; conditions: MDA-MB-231, 72 h
HT-29 = assay: Growth inhibition of human HT-29 cells after 72 hrs by MTT assay; type: functional; conditions: HT-29, 72 h
HeLa [1] = assay: Growth inhibition of human HeLa cells after 72 hrs by MTT assay; type: functional
HeLa [2] = assay: Cell cycle arrest in human HeLa cells assessed as accumulation at S phase after 24 hrs by propidium iodide staining-based flow cytometric analysis; type: functional
Outline: (§1)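 HeLa cells (5 × 10^5) exposed to graded compound concentrations for 24 h, fixed in ice-cold 70% ethanol, then lysed in buffer with RNase A and 0.1% Triton X-100. DNA stained with propidium iodide and phase distribution read by flow cytometry. Mean of two independent experiments ± SEM.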

HeLa [3] = assay: Cell cycle arrest in human HeLa cells assessed as accumulation at G2/M phase after 24 hrs by propidium iodide staining-based flow cytometric analysis; type: functional; outline: as §1
HeLa [4] = assay: Cell cycle arrest in human HeLa cells assessed as accumulation at G1 phase after 24 hrs by propidium iodide staining-based flow cytometric analysis; type: functional; outline: as §1
CCRF-CEM [5] = assay: Cytotoxicity against human CEM cells after 72 hrs by MTT assay; type: functional, cell-based
Outline: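 Cells seeded at 8 × 10^3 per well and preincubated 18 h at 37 °C, 5% CO2. Leukemia lines were in RPMI-1640 and adherent lines in DMEM, each with 10% FBS plus penicillin/streptomycin. Medium replaced with compound at varying concentrations, in triplicate, for 72 h.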

CCRF-CEM [6] = assay: Cytotoxicity against human multidrug-resistant CEM/VBL100 cells after 72 hrs by MTT assay; type: functional, cell-based
Outline: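 CEMVbl-100 (vinblastine-selected, P-gp-overexpressing) cells maintained in RPMI-1640 containing 100 ng/mL vinblastine. Seeded at 8 × 10^3 per well, preincubated 18 h, then exposed in triplicate to varying concentrations for 72 h. Viability read by MTT. IC50 taken as mean ± SEM of three separate experiments.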

Bos taurus = species: Bos taurus; assay: Inhibition of [3H]colchicine binding to bovine brain tubulin at 1 to 5 uM by DEAE-cellulose filter method relative to control
HeLa [7] = assay: Induction of apoptosis in human HeLa cells at 0.1 uM after 24 to 48 hrs by propidium iodide/annexin V/FITC staining-based flow cytometric analysis; type: functional, cell-based
Outline: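 A549 or HeLa cells treated for 24 or 48 h. Cells harvested, double-stained with annexin-V-FITC and propidium iodide, and analysed by flow cytometry for phosphatidylserine exposure. Mean ± SEM of three independent experiments.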

HeLa [8] = assay: Induction of mitochondrial membrane depolarization in human HeLa cells at 0.1 to 1 uM by JC-1 staining based flow cytometric analysis; type: functional, cell-based; conditions: TDE = time-dependent effect
Outline: (§2)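 HeLa cells exposed for 6, 12, 24 or 48 h. Stained either with JC-1 to read mitochondrial membrane potential or with H2-DCFDA to read ROS, then analysed by flow cytometry. Mean ± SEM of three independent experiments.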

HeLa [9] = assay: Cell cycle arrest in human HeLa cells assessed as decrease in phosphatase cdc25c expression at 0.1 to 1 uM after 24 to 48 hrs by Western blot analysis; type: functional, cell-based
Outline: (§3)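 HeLa cells treated for the stated times (24 or 48 h), washed in cold PBS and lysed on ice for 30 min. Lysate cleared at 15000 × g, 4 °C. 10 µg protein run on SDS-PAGE and blotted to PVDF, blocked in 5% BSA. Primary antibodies 2 h at room temperature, then peroxidase secondary 60 min, ECL detection. Membranes stripped and reprobed for γ-tubulin as loading control.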

HeLa [10] = assay: Induction of ROS production in human HeLa cells at 0.1 to 1 uM after 12 to 24 hrs by H2DCFDA staining based flow cytometric analysis; type: functional, cell-based; outline: as §2
HeLa [11] = assay: Induction of apoptosis in human HeLa cells assessed as decrease in Mcl-1 levels at 0.1 to 1 uM after 24 hrs by Western blot analysis; type: functional, cell-based; outline: as §3
HeLa [12] = assay: Induction of apoptosis in human HeLa cells assessed as decrease in Bcl-2 levels at 0.1 to 1 uM after 24 hrs by Western blot analysis; type: functional, cell-based; outline: as §3
[13] = target: Cyclin-dependent kinase 1 (Homo sapiens) (UniProt P06493); assay: Inhibition of cdc2 phosphorylation at Y15 in human HeLa cells at 0.1 to 1 uM after 24 to 48 hrs by Western blot analysis; type: cell-based; outline: as §3
Cyclin-dependent kinase 1 (Homo sapiens), sequence (P06493 whole entry, looked up): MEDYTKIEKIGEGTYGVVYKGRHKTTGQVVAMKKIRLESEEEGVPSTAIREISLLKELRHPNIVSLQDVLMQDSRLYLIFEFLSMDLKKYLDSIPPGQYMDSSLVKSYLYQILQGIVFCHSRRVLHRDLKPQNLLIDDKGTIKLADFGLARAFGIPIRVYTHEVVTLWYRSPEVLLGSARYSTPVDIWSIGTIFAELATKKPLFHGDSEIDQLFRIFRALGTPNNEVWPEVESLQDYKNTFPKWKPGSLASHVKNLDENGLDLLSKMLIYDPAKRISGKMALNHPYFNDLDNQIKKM

[14] = target: T1, M-phase inducer phosphatase 3 (Homo sapiens) (UniProt P30307); assay: Inhibition of cdc25c phosphorylation in human HeLa cells at 0.1 to 1 uM after 24 to 48 hrs by Western blot analysis; type: cell-based; outline: as §3
T1 sequence (whole entry): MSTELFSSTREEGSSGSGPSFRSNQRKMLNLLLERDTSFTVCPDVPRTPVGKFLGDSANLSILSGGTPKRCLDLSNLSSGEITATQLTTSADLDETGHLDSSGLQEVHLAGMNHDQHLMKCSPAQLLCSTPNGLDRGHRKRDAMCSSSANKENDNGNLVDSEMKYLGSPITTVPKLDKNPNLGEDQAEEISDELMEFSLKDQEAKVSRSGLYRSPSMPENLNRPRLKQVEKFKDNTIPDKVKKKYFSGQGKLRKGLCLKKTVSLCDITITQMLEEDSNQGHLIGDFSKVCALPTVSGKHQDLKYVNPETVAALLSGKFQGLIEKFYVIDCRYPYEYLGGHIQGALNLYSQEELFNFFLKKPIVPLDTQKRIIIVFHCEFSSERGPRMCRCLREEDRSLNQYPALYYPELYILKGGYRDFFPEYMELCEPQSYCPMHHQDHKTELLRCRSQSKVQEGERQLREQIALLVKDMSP

Row | SMILES | GI50 (RS4-11) [nM] | GI50 (Jurkat) [nM] | GI50 (A549) [nM] | GI50 (Kasumi 1) [nM] | GI50 (MDA-MB-231) [nM] | GI50 (HT-29) [nM] | GI50 (HeLa [1]) [nM] | further results
1 | CCCCCCCCCCCCCCCCCCn1ccc2c3c(=O)cc(-c4ccccc4)[nH]c3ccc21 | > 10000 | > 10000 | 820 | > 10000 | 5360 | > 10000 | 8350 | –
2 | CCn1ccc2c3c(=O)cc(-c4ccc5c(c4)CCCC5)[nH]c3ccc21 | – | – | – | – | – | – | – | Activity (HeLa [2]): Active; Activity (HeLa [3]): Active; Activity (HeLa [4]): Active
3 | CCCCCCCCCCCCCCCCCCn1ccc2c3c(=O)cc(C)[nH]c3ccc21 | > 10000 | > 10000 | 3400 | > 10000 | > 10000 | > 10000 | 2380 | –
4 | CC[C@]1(O)C[C@@H]2CN(CCc3c([nH]c4ccccc34)[C@@](C(=O)OC)(c3cc4c(cc3OC)N(C)[C@H]3[C@@](O)(C(=O)OC)[C@H](OC(C)=O)[C@]5(CC)C=CCN6CC[C@]43[C@@H]65)C2)C1 [VINBLASTINE] | – | – | – | – | – | – | – | IC50 (CCRF-CEM [5]): 1.5 nM; IC50 (CCRF-CEM [6]): 285 nM
5 | CCn1ccc2ccc3[nH]c(-c4ccccc4)cc(=O)c3c21 | 13 | 27 | 7.1 | 30 | 641 | 16 | 49 | inhibition (Bos taurus): 24%
6 | COc1ccc(/C=C\c2cc(OC)c(OC)c(OC)c2)cc1O | – | – | – | – | – | – | – | Activity (HeLa [7]): Active
7 | CCn1ccc2c3c(=O)cc(-c4cccc5ccccc45)[nH]c3ccc21 | – | – | – | – | – | – | – | Activity (HeLa [2]): Active; IC50 (CCRF-CEM [5]): 29.8 nM; Activity (HeLa [3]): Active; IC50 (CCRF-CEM [6]): 2.3 nM; Activity (HeLa [4]): Active
8 | CCn1ccc2ccc3c(=O)cc(-c4ccccc4)[nH]c3c21 | > 10000 | > 10000 | 9590 | > 10000 | > 10000 | > 10000 | 5920 | –
9 | O=C1C=C(c2ccccc2)Nc2cccc3ccn1c23 | > 10000 | > 10000 | > 10000 | > 10000 | > 10000 | > 10000 | > 10000 | –
10 | CCn1ccc2cc3c(=O)cc(-c4ccccc4)[nH]c3cc21 | 13 | 27 | 7.1 | 30 | 641 | 16 | 49 | inhibition (Bos taurus): 24%
11 | CCn1ccc2c3c(=O)cc(-c4ccc5ccccc5c4)[nH]c3ccc21 | 22 | 32 | 744 | 396 | 465 | 376 | 714 | –
12 | CCn1ccc2c3c(=O)cc(-c4ccc5c(c4)OCO5)[nH]c3ccc21 | – | – | – | – | – | – | – | Activity (HeLa [2]): Active; Activity (HeLa [8]): Tde; Activity (HeLa [9]): Active; Activity (HeLa [10]): Active; Activity (HeLa [11]): Active; IC50 (CCRF-CEM [5]): 27.8 nM; Activity (HeLa [3]): Active; Activity (HeLa [12]): Active; IC50 (CCRF-CEM [6]): 3.7 nM; inhibition [13]: Active; inhibition [14]: Active; Activity (HeLa [4]): Active
